Reference: ChEMBL document CHEMBL4480399, “Identification of a Benzimidazolecarboxylic Acid Derivative (BAY 1316957) as a Potent and Selective Human Prostaglandin E2 Receptor Subtype 4 (hEP4-R) Antagonist for the Treatment of Endometriosis” (J Med Chem, 2019)
In brackets after ≈: the same amount, converted by molar mass. Activity calls are given as the source filed them.

How the values were obtained:
[1] = Kinetic solubility of the compound at pH 6.5; format: physicochemical; details: buffer, read-out: Kinetic_solubility
[2] = biological target: T1, UDP-glucuronosyltransferase 1A1 (Homo sapiens, UniProt P22309); assay: Drug metabolism in human hepatocytes assessed as UGT1A1-mediated acylglucuronide metabolite formation at 10 uM after 4 hrs by HPLC-UV and mass spectrometric analysis; format: ADME, cell-based
T1 sequence (P22309 whole entry): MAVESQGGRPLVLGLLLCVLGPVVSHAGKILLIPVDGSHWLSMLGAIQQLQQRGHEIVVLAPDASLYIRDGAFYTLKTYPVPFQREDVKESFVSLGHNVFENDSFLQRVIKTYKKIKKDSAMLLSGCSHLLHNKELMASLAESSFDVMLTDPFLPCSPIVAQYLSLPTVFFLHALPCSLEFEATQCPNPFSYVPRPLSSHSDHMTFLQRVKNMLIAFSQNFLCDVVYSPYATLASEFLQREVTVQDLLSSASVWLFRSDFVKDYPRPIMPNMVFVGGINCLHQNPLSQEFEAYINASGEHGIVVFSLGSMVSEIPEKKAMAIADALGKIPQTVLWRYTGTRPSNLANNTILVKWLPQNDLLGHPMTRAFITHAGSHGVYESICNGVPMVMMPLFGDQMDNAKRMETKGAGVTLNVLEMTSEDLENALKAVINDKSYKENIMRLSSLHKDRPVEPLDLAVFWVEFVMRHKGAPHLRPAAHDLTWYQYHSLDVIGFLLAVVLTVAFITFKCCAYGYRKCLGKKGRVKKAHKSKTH

[3] = Volume of distribution at steady state in Wistar rat at 1 mg/kg, po by LC-MS/MS analysis; format: ADME, organism-based; details: in vivo
Summary of the method: (§1)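 Male Wistar rats dosed iv (0.3–1 mg/kg) or intragastrically (0.5–10 mg/kg) as solutions with solubilizers such as PEG400; cassette dosing of up to 3 compounds in some studies. Jugular blood taken 2 min to 24 h into Li-heparin tubes. Plasma precipitated with acetonitrile and run by LC-MS/MS. Non-compartmental PK analysis.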

[4] = Blood clearance in Wistar rat at 1 mg/kg, iv by LC-MS/MS analysis; format: ADME, organism-based; details: whole blood; summary of the method: as §1
[5] = Volume of distribution at steady state in Wistar rat at 1 mg/kg, iv by LC-MS/MS analysis; format: ADME, organism-based; details: in vivo, read-out: Vdss; summary of the method: as §1
[6] = biological target: Prostaglandin E2 receptor EP4 subtype (Homo sapiens, UniProt P35408); assay: Antagonist activity at human EP4R assessed as inhibition of agonist-induced cAMP production by fluorescent cAMP tracer cAMP-d2 based FRET assay; format: functional
[7] = Efflux ratio of apparent permeability in human Caco2 cells at 2 uM after 2 hrs by LC/MS/MS analysis; format: ADME, cell-based; details: Caco-2
Summary of the method: (§2)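 Caco-2 cells seeded at 4.5 x 10^4 per well on 0.4 µm inserts and grown 15 days. Assay in FCS-free Hepes-carbonate buffer pH 7.2, with TEER checked. Compound at 2 µM final added apically or basolaterally; both sides sampled before and after 2 h at 37 °C. Papp from peak areas; efflux ratio = Papp B-A / Papp A-B; recovery calculated.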

[8] = Apparent permeability from apical to basolateral side in human Caco2 cells at 2 uM after 2 hrs by LC/MS/MS analysis; format: ADME, cell-based; details: Caco-2; summary of the method: as §2
[9] = biological target: T2, UDP-glucuronosyltransferase 1A1 (Rattus norvegicus, UniProt Q64550); assay: Drug metabolism in rat hepatocytes assessed as UGT1A1-mediated acylglucuronide metabolite formation at 10 uM after 4 hrs by HPLC-UV and mass spectrometric analysis; format: ADME, cell-based
T2 sequence (Q64550 whole entry): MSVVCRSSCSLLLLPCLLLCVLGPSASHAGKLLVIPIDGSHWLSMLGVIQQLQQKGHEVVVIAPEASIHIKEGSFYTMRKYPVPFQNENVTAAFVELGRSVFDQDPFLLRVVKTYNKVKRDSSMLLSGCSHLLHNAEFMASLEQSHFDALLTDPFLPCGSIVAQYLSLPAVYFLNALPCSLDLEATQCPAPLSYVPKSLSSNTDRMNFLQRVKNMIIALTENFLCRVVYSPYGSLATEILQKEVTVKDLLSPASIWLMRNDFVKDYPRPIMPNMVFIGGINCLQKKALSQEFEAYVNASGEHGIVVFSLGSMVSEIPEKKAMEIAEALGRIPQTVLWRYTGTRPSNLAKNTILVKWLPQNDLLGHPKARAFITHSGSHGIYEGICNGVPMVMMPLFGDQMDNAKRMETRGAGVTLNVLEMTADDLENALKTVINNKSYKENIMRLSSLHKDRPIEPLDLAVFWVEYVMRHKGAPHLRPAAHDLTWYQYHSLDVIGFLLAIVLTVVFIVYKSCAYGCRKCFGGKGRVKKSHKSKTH

[10] = Intrinsic clearance in Han Wistar rat hepatocytes assessed as blood clearance at 1 uM after 90 mins by LC-MS/MS analysis; format: ADME, cell-based, Hepatocyte
Summary of the method: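 Rat hepatocytes isolated with a Percoll gradient, viability by trypan blue; 1.0 × 10^6 viable cells/mL in WME + 5% FCS, compound at 1 µM, shaken at 580 rpm. Sampled 2–90 min into cold methanol; LC-MS/MS.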

[11] = Half life in Wistar rat at 1 mg/kg, iv by LC-MS/MS analysis; format: ADME, organism-based; details: in vivo; summary of the method: as §1
[12] = Oral bioavailability in Wistar rat at 1 mg/kg by LC-MS/MS analysis; format: ADME, organism-based; details: in vivo; summary of the method: as §1
[13] = Dose normalized AUC in Wistar rat at 1 mg/kg, po by LC-MS/MS analysis; format: ADME, organism-based; details: in vivo; summary of the method: as §1
[14] = Blood clearance in Wistar rat at 1 mg/kg, po by LC-MS/MS analysis; format: ADME, organism-based; details: whole blood; summary of the method: as §1
[15] = Kinetic solubility of the compound; format: physicochemical; details: read-out: Kinetic_solubility
[16] = Lipophilicity, log D of the compound at pH 7.4; format: physicochemical; details: buffer
[17] = biological target: Prostaglandin E2 receptor EP4 subtype (Mus musculus, UniProt P32240); assay: Antagonist activity at mouse EP4R assessed as inhibition of agonist-induced cAMP production by fluorescent cAMP tracer cAMP-d2 based FRET assay; format: functional
Rattus norvegicus = assay: Antinociceptive activity in Sprague-Dawley rat model of dmPGE2-induced pain behavior assessed as increase in paw withdrawal thresholds at 5 mg/kg, po pretreated 60 mins before dmPGE2 addition and measured after 30 mins post dmPGE2 injection; format: functional, organism-based
Summary of the method: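 Male Sprague-Dawley rats, 220–265 g. Compound suspended in 0.5% CMC and given orally; vehicle controls. At 60 min, 10 µg dmPGE2 in PBS injected into the plantar surface of the left hind paw. Electronic von Frey thresholds taken 30 min later, mean of 3 per paw, against day −1 baseline. Mean ±SD; Grubbs outlier test; 1-way ANOVA with Dunnett's test.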

Chain of Prostaglandin E2 receptor EP4 subtype (Homo sapiens, UniProt P35408) (P35408 whole entry): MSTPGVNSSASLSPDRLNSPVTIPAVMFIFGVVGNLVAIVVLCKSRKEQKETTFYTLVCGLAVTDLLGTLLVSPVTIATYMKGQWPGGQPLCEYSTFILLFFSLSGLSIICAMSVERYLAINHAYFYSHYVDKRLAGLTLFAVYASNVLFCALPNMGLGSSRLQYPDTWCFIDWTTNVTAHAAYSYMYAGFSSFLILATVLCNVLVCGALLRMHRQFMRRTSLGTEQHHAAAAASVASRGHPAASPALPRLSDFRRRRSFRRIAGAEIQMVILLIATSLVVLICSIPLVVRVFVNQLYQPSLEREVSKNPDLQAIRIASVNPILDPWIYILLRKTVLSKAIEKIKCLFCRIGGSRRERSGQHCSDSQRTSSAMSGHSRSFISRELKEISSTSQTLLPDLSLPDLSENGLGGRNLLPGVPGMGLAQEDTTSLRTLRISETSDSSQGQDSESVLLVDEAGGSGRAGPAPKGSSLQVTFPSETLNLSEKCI
Chain of Prostaglandin E2 receptor EP4 subtype (Mus musculus, UniProt P32240) (P32240 whole entry): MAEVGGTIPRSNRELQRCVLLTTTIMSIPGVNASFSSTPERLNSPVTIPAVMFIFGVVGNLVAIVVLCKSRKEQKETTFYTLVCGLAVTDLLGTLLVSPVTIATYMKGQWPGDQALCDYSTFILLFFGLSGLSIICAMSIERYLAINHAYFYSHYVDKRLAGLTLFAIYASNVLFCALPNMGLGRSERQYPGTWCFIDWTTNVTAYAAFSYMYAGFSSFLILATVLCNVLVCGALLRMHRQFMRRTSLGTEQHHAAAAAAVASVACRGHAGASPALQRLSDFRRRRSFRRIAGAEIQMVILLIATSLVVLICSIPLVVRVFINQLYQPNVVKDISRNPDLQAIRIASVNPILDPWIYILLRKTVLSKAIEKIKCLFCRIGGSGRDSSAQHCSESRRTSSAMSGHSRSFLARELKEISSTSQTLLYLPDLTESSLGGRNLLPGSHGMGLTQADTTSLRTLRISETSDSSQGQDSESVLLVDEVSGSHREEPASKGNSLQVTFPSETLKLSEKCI

Compound: CCn1c2ccccc2c2cc(-c3nc4c(C)c(C(=O)O)ccc4n3CCOC)ccc21
- solubility kinetic [1]: 150 µg/mL (≈ 351 µM)
- Drug metabolism [2]: Metabolite_Detected
- Vdss [3]: 0.36 L/kg
- clearance [4]: 1 mL/min/kg
- Vd [5]: 0.36 L/kg
- IC50 [6]: 24.7 nM
- efflux ratio at 2 h, 2 µM [7]: 1.1
- Papp A→B at 2 h, 2 µM [8]: 13.5 ×10⁻⁶ cm/s
- Drug metabolism [9]: Metabolite_Detected
- CLhep predicted at […], 1 µM [10]: 1.67 to 2.5 mL/min/kg
- half-life [11]: 4.9 h
- bioavailability [12]: 92%
- AUC/dose [13]: 20 kg·h/L
- CL/F [14]: 1 mL/min/kg

Compound: Cn1c2ccccc2c2cc(-c3nc4cc(C(=O)O)ccc4n3CC3CC3)ccc21
- IC50 [6]: 34.2 nM

Compound: CCn1c2ccccc2c2cc(-c3nc4cc(C(=O)O)ccc4n3-c3ccccc3)ccc21
- IC50 [6]: 3120 nM

Compound: CCn1c2ccccc2c2cc(-c3nc4cc(C(=O)O)c(F)cc4n3CCOC)ccc21
- IC50 [6]: 34.6 nM

Compound: CCn1c2ccccc2c2cc(-c3nc4cc(C(=O)NS(=O)(=O)N(C)C)ccc4n3CCOC)ccc21
- IC50 [6]: 148 nM

Compound: CCn1c2ccc(-c3nc4c(C)c(C(=O)O)ccc4n3CCOC)cc2c2c(C)cccc21
- IC50 [6]: 54.6 nM

Compound: CCn1c2ccccc2c2cc(-c3nc4c(F)c(C(=O)O)ccc4n3CCOC)ccc21
- IC50 [6]: 4.3 nM

Compound: CCn1c2ccc(OC(F)(F)F)cc2c2cc(-c3nc4c(C)c(C(=O)O)ccc4n3CCOC)ccc21
- IC50 [6]: 366 nM

Compound: CCn1c2ccccc2c2cc(-c3nc4cc(C(=O)NC)ccc4n3CC3CC3)ccc21
- solubility kinetic [15]: < 0.1 µg/mL
- IC50 [6]: 286 nM
- logD [16]: 4.1

Compound: CCn1c2ccccc2c2cc(-c3nc4c(Cl)c(C(=O)O)ccc4n3CCOC)ccc21
- IC50 [6]: 15.9 nM

Compound: CCn1c2ccc(-c3nc4c(C)c(C(=O)O)ccc4n3CCOC)cc2c2cccc(C)c21
- IC50 [6]: 4.2 nM

Compound: CCn1c2ccccc2c2cc(-c3nc4cc(C(=O)O)ccc4n3CCOC)ccc21
- IC50 [17]: 81 nM
- IC50 [6]: 4.7 nM

Compound: CCn1c2ccc(C)cc2c2cc(-c3nc4c(C)c(C(=O)O)ccc4n3CCOC)ccc21
- Activity (Rattus norvegicus): Active

Compound: CCn1c2ccccc2c2cc(-c3nc4cc(-c5n[nH]c(=O)o5)ccc4n3CCOC)ccc21
- efflux ratio at 2 h, 2 µM [7]: 0.9
- Papp A→B at 2 h, 2 µM [8]: 1.24 ×10⁻⁶ cm/s
- CLhep predicted at […], 1 µM [10]: 30 mL/min/kg

Compound: CCn1c2ccccc2c2cc(-c3nc4cc(C(=O)NS(C)(=O)=O)ccc4n3CCOC)ccc21
- CLhep predicted at […], 1 µM [10]: 26.7 mL/min/kg

Compound: CCn1c2ccc(Cl)cc2c2cc(-c3nc4c(C)c(C(=O)O)ccc4n3CCOC)ccc21
- IC50 [6]: 4.4 nM
- efflux ratio at 2 h, 2 µM [7]: 0.5
- Papp A→B at 2 h, 2 µM [8]: 20.8 ×10⁻⁶ cm/s
- CLhep predicted at […], 1 µM [10]: 10 mL/min/kg

Compound: CCn1c2ccccc2c2cc(-c3nc4ccc(C(=O)O)cc4n3CCOC)ccc21
- IC50 [6]: 1420 nM

Compound: CCn1c2ccccc2c2cc(-c3nc4cc(S(=O)(=O)O)ccc4n3CCOC)ccc21
- IC50 [6]: 222 nM

Compound: CCn1c2ccc(-c3nc4c(C)c(C(=O)O)ccc4n3CCOC)cc2c2cc(C(F)(F)F)ccc21
- IC50 [6]: 17.4 nM

Compound: CCn1c2ccccc2c2cc(-c3nc4cc(-c5noc(=O)[nH]5)ccc4n3CCOC)ccc21
- IC50 [6]: 6.1 nM
- efflux ratio at 2 h, 2 µM [7]: 3.3
- Papp A→B at 2 h, 2 µM [8]: 2.63 ×10⁻⁶ cm/s
- CLhep predicted at […], 1 µM [10]: 11.7 mL/min/kg

Compound: CCn1c2ccccc2c2cc(-c3nc4cc(C(=O)O)ccc4n3C)ccc21
- IC50 [6]: 166 nM

Compound: CCn1c2ccc(-c3nc4c(C)c(C(=O)O)ccc4n3CCOC)cc2c2c(Cl)cccc21
- IC50 [6]: 65.5 nM

Compound: CCn1c2ccccc2c2cc(-c3nc4cc(C(=O)O)ccc4n3CC3CC3)ccc21
- IC50 [17]: 113 nM
- solubility kinetic [15]: 3.2 µg/mL (≈ 7.81 µM)
- IC50 [6]: 12.8 nM
- logD [16]: 3

Compound: CCn1c2ccccc2c2cc(-c3nc4cc(C(=O)O)c(Cl)cc4n3CCOC)ccc21
- IC50 [6]: 751 nM

Compound: CCn1c2ccccc2c2cc(-c3nc4cc(C(=O)O)ccc4n3CC3CCO3)ccc21 (stereo not drawn)
- IC50 [6]: 51.5 nM

Compound: CCn1c2ccccc2c2cc(-c3nc4cc(-c5nnn[nH]5)ccc4n3CCOC)ccc21
- IC50 [6]: 6.8 nM
